Reference: ChEMBL document CHEMBL4138062, “Pyrazolobenzothiazine-based carbothioamides as new structural leads for the inhibition of monoamine oxidases: design, synthesis, in vitro bioevaluation and molecular docking studies” (Medchemcomm, 2017)

Legend:
[1] = target: T1, Amine oxidase [flavin-containing] A (Homo sapiens, UniProt P21397); test: Inhibition of human MAOA pre-incubated for 10 mins before p-tyramine substrate addition and measured after 10 mins by amplex red reagent-based microplate fluorescence reader analysis
T1 sequence (P21397 whole entry): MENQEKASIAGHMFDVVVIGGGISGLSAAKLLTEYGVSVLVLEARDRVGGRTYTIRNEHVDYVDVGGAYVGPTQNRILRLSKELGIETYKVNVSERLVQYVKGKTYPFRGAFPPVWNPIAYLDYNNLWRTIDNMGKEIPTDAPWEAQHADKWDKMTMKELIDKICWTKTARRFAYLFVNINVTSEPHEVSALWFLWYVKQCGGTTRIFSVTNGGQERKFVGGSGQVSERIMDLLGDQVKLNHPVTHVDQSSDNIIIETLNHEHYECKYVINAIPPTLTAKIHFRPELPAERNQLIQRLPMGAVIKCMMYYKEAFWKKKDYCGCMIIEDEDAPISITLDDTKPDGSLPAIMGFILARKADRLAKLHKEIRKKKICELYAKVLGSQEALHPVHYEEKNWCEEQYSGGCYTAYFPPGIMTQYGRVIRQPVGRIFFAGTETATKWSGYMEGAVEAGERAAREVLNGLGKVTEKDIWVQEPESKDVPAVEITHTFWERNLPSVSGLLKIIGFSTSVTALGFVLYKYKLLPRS

[2] = target: T2, Amine oxidase [flavin-containing] B (Homo sapiens, UniProt P27338); test: Inhibition of human MAOB at 0.1 mM pre-incubated for 10 mins before p-tyramine substrate addition and measured after 10 mins by amplex red reagent-based microplate fluorescence reader analysis
T2 sequence (P27338 whole entry): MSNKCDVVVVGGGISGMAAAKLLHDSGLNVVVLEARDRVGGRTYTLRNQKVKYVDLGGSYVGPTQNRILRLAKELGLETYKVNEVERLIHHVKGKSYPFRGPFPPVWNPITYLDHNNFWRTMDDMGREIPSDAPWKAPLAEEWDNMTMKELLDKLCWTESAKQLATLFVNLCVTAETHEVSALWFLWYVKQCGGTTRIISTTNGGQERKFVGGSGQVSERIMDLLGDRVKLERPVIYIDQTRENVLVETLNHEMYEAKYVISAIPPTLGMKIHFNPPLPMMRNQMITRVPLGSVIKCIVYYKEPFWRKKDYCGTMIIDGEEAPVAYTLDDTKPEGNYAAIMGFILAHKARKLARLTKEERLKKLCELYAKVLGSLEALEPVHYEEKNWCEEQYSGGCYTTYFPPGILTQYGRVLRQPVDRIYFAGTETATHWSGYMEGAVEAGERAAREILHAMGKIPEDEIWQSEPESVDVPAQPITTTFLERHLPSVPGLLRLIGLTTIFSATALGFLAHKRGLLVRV
How it was run: (§1)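 The reaction in 50 mM phosphate buffer (pH 7.4) was preincubated with enzyme and test compound at 37 °C for 10 min. p-Tyramine (3 mM solution) and Amplex Red reagent were then added, and the mix was held at 37 °C for 10 min. Resorufin fluorescence (ex 544, em 590 nm) from H2O2 was read. Percent inhibition was taken at 100 μM final concentration, in triplicate.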

[3] = target: T2, Amine oxidase [flavin-containing] B
[4] = target: T1, Amine oxidase [flavin-containing] A; test: Inhibition of human MAOA at 0.1 mM pre-incubated for 10 mins before p-tyramine substrate addition and measured after 10 mins by amplex red reagent-based microplate fluorescence reader analysis; how it was run: as §1

IC50 [1] [µM]	inhibition at 100 µM [2] [%]	IC50 [3] [µM]	inhibition at 100 µM [4] [%]	inhibition (INH) ([2]; 100 µM) [%]	inhibition (INH) ([4]; 100 µM) [%]	Structure (SMILES)
33.8	> 50	0.68	> 50			CN1c2c(nn(-c3ccc(/C=N/NC(=S)Nc4ccccc4Cl)cc3)c2-c2ccccc2)-c2ccccc2S1(=O)=O
10.6	> 50	0.64	> 50			CN1c2c(nn(-c3ccc(/C=N/NC(=S)NCc4ccccc4)cc3)c2-c2ccccc2)-c2ccccc2S1(=O)=O
7.73	> 50	20.9	> 50			CN1c2c(nn(-c3ccc(/C=N/NC(=S)Nc4cccc(Cl)c4)cc3)c2-c2ccccc2)-c2ccccc2S1(=O)=O
0.97	> 50	2.39	> 50			CN1c2c(nn(-c3ccc(/C=N/NC(N)=S)cc3)c2-c2ccccc2)-c2ccccc2S1(=O)=O
9.02	> 50	1.76	> 50			CN1c2c(nn(-c3ccc(/C=N/NC(=S)Nc4cccc(F)c4)cc3)c2-c2ccccc2)-c2ccccc2S1(=O)=O
3.69	> 50	4.15	> 50			Cc1c2c(nn1-c1ccc(/C=N/NC(=S)Nc3ccccc3)cc1)-c1ccccc1S(=O)(=O)N2C
27.2	> 50	2.49	> 50			CN1c2c(nn(-c3ccc(/C=N/NC(=S)Nc4ccccc4)cc3)c2-c2ccccc2)-c2ccccc2S1(=O)=O
3.07	> 50	2.99	> 50			CN1c2c(nn(-c3ccc(/C=N/NC(=S)NCN4CCOCC4)cc3)c2-c2ccccc2)-c2ccccc2S1(=O)=O
0.54	19		> 50			CN1c2c(nn(-c3ccc(/C=N/NC(=S)Nc4ccccc4F)cc3)c2-c2ccccc2)-c2ccccc2S1(=O)=O
2.33	> 50	6.99	> 50			CN1c2c(nn(-c3ccc(/C=N/NC(=S)Nc4ccc(F)cc4)cc3)c2-c2ccccc2)-c2ccccc2S1(=O)=O
2.06	> 50	3.27	> 50			CN1c2c(nn(-c3ccc(/C=N/NC(=S)Nc4ccc(Cl)cc4)cc3)c2-c2ccccc2)-c2ccccc2S1(=O)=O

The remaining lines, values behind:

Structure (SMILES)	IC50 [1] [µM]	inhibition at 100 µM [2] [%]	IC50 [3] [µM]	inhibition at 100 µM [4] [%]	inhibition (INH) ([2]; 100 µM) [%]	inhibition (INH) ([4]; 100 µM) [%]
Cc1c2c(nn1-c1ccc(/C=N/NC(=S)Nc3cccc(Cl)c3)cc1)-c1ccccc1S(=O)(=O)N2C	1.11	> 50	2.89	> 50		
CCc1ccc(NC(=S)N/N=C/c2ccc(-n3nc4c(c3C)N(C)S(=O)(=O)c3ccccc3-4)cc2)cc1	1.77	> 50	2.91	> 50		
Cc1c2c(nn1-c1ccc(/C=N/NC(=S)Nc3ccc(Cl)cc3)cc1)-c1ccccc1S(=O)(=O)N2C	3.49	> 50	0.43	> 50		
Cc1c2c(nn1-c1ccc(/C=N/NC(N)=S)cc1)-c1ccccc1S(=O)(=O)N2C	31.2	36		> 50		
Cc1ccc(NC(=S)N/N=C/c2ccc(-n3nc4c(c3C)N(C)S(=O)(=O)c3ccccc3-4)cc2)cc1	0.003	> 50	29.5	> 50		
Cc1c2c(nn1-c1ccc(/C=N/NC(=S)NCc3ccccc3)cc1)-c1ccccc1S(=O)(=O)N2C	76.2	> 50	4.72	> 50		
Cc1c2c(nn1-c1ccc(/C=N/NC(=S)Nc3cccc(F)c3)cc1)-c1ccccc1S(=O)(=O)N2C	0.47	> 50	1.68	> 50		
Cc1ccc(NC(=S)N/N=C/c2ccc(-n3nc4c(c3C)N(C)S(=O)(=O)c3ccccc3-4)cc2)c(C)c1	1.13	> 50	0.11	> 50		
Cc1cccc(C)c1NC(=S)N/N=C/c1ccc(-n2nc3c(c2-c2ccccc2)N(C)S(=O)(=O)c2ccccc2-3)cc1	65.7	> 50	0.77	> 50		
Cc1c2c(nn1-c1ccc(/C=N/NC(=S)Nc3ccccc3F)cc1)-c1ccccc1S(=O)(=O)N2C	1.42	> 50	3.83	> 50		
Cc1ccc(NC(=S)N/N=C/c2ccc(-n3nc4c(c3-c3ccccc3)N(C)S(=O)(=O)c3ccccc3-4)cc2)c(C)c1	9.15	> 50	0.75	> 50		
Cc1ccccc1NC(=S)N/N=C/c1ccc(-n2nc3c(c2C)N(C)S(=O)(=O)c2ccccc2-3)cc1	0.01	> 50	3.13	> 50		
Cc1c2c(nn1-c1ccc(/C=N/NC(=S)NCN3CCOCC3)cc1)-c1ccccc1S(=O)(=O)N2C	64.8	> 50	4.34	> 50		
Cc1c2c(nn1-c1ccc(/C=N/NC(=S)Nc3ccccc3Cl)cc1)-c1ccccc1S(=O)(=O)N2C	4.06	> 50	6.21	> 50		
Cc1c2c(nn1-c1ccc(/C=N/NC(=S)Nc3ccc(F)cc3)cc1)-c1ccccc1S(=O)(=O)N2C	30.2	41		> 50		
Cc1cccc(C)c1NC(=S)N/N=C/c1ccc(-n2nc3c(c2C)N(C)S(=O)(=O)c2ccccc2-3)cc1					> 50	> 50
CCc1ccc(NC(=S)N/N=C/c2ccc(-n3nc4c(c3-c3ccccc3)N(C)S(=O)(=O)c3ccccc3-4)cc2)cc1	8.18	> 50	0.02	> 50		
